Converted amounts (≈) assume the structure as drawn. The source made the active and inactive calls. The rule behind the calls is not given here.
Assays:
Plasmodium berghei [1] = assay: Antimalarial activity against Plasmodium berghei […] mouse model assessed as causal prophylactic activity at 160 mg/kg, po administered one day before infection, on day of infection and one day post infection; assay type: functional, organism-based; set-up: dose 160 mg/kg
Method in brief: (§1)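 Sporozoite-challenged exoerythrocytic mouse model using P. berghei. Compound ground and suspended in hydroxyethylcellulose with Tween 80 for oral dosing, given once daily for 3 consecutive days: day before, 4 h before, and day after sporozoite inoculation. Dose in (mg/kg)/day. Mice are scored for protection (causal prophylaxis) and for delay in patency.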

Plasmodium falciparum [2] = assay: Antimalarial activity against blood stage Plasmodium falciparum W2 assessed as [3H]-hypoxanthine uptake after 24 hrs by scintillation counting; assay type: functional, organism-based
Plasmodium falciparum [3] = assay: Antimalarial activity against blood stage Plasmodium falciparum D6 assessed as [3H]-hypoxanthine uptake after 24 hrs by scintillation counting; assay type: functional, organism-based
[4] = Metabolic stability in human assessed as half life at 160 mg/kg, po by LC-MS/MS analysis; assay type: ADME, organism-based; set-up: dose 160 mg/kg, route oral
Plasmodium cynomolgi [5] = assay: Antimalarial activity against Plasmodium cynomolgi infected in rhesus monkey assessed as delay in patency time at 50 mg/kg, po administered one day before infection, on day of infection followed by 1 day post infection; assay type: functional
Method in brief: (§2)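 Rhesus monkeys challenged with P. cynomolgi sporozoites. Oral dosing on days −1, 0 and 1 in HECT or MC vehicle, with dose in (mg/kg)/day. Read-out is the first day of patency and the delay in patency relative to vehicle-treated controls.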

Plasmodium falciparum [6] = assay: Antimalarial activity against blood stage Plasmodium falciparum TM91C235 assessed as [3H]-hypoxanthine uptake after 24 hrs by scintillation counting; assay type: functional, organism-based
[7] = Metabolic stability in mouse assessed as half life at 160 mg/kg, po by LC-MS/MS analysis; assay type: ADME, organism-based; set-up: dose 160 mg/kg, route oral
[8] = Metabolic stability in human assessed as half life at 320 mg/kg, po by LC-MS/MS analysis; assay type: ADME, organism-based; set-up: dose 320 mg/kg, route oral
Plasmodium berghei [9] = assay: Antimalarial activity against Plasmodium berghei […] mouse model assessed as delay in patency time at 320 mg/kg, po administered one day before infection, on day of infection and one day post infection; assay type: functional; method in brief: as §1
[10] = Metabolic stability in mouse assessed as half life at 320 mg/kg, po by LC-MS/MS analysis; assay type: ADME, organism-based; set-up: dose 320 mg/kg, route oral; details: in vivo
Plasmodium berghei [11] = assay: Antimalarial activity against Plasmodium berghei […] mouse model assessed as delay in patency time at 160 mg/kg, po administered one day before infection, on day of infection and one day post infection; assay type: functional; method in brief: as §1
Plasmodium berghei [12] = assay: Antimalarial activity against Plasmodium berghei […] mouse model assessed as causal prophylactic activity at 320 mg/kg, po administered one day before infection, on day of infection and one day post infection; assay type: functional, organism-based; set-up: dose 320 mg/kg
Method in brief: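 Sporozoite-inoculated P. berghei exoerythrocytic (EE) mouse model. Compound ground and suspended in hydroxyethylcellulose plus Tween 80 for oral dosing, given once daily for 3 consecutive days: day before, 4 h before, and day after sporozoite inoculation (days −1, 0, 1). Dose in (mg/kg)/day. Read-out is mice protected per group (causal prophylaxis) or delay in patency.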

Plasmodium berghei [13] = assay: Antimalarial activity against Plasmodium berghei […] mouse model assessed as delay in patency time at 40 mg/kg, po administered one day before infection, on day of infection and one day post infection; assay type: functional; method in brief: as §1
[14] = Half life in po dosed rhesus monkey; assay type: ADME, organism-based, Macaca mulatta; details: in vivo
Rhesus monkey [15] = assay: Drug uptake in rhesus monkey after 24 hrs relative to control; assay type: ADME, organism-based, Macaca mulatta; details: in vivo
Rhesus monkey [16] = assay: Drug uptake in im dosed rhesus monkey measured after 24 hrs; assay type: ADME, organism-based, Macaca mulatta; details: in vivo
[17] = Half life in im dosed rhesus monkey; assay type: ADME, organism-based, Macaca mulatta; details: in vivo
Rhesus monkey [18] = assay: Drug uptake in im dosed rhesus monkey assessed as 1-(3,4-dichlorophenyl)-2-(1-isopropyl-4,5-dioxo-4,5-dihydro-1H-imidazol-2-yl)guanidine measured after 24 hrs; assay type: ADME, organism-based, Macaca mulatta; details: in vivo
Rhesus monkey [19] = assay: Drug uptake in po dosed rhesus monkey assessed as 1-(3,4-dichlorophenyl)-2-(1-isopropyl-4,5-dioxo-4,5-dihydro-1H-imidazol-2-yl)guanidine measured after 24 hrs; assay type: ADME, organism-based, Macaca mulatta; details: in vivo
Rhesus monkey [20] = assay: Drug uptake in po dosed rhesus monkey measured after 24 hrs; assay type: ADME, organism-based, Macaca mulatta; details: in vivo
Plasmodium cynomolgi [21] = assay: Antimalarial activity against Plasmodium cynomolgi infected in rhesus monkey assessed as delay in patency time at 0.316 mg/kg, po administered one day before infection, on day of infection followed by 1 day post infection; assay type: functional; method in brief: as §2
Plasmodium berghei [22] = assay: Antimalarial activity against Plasmodium berghei […] mouse model assessed as causal prophylactic activity at 40 mg/kg, po administered one day before infection, on day of infection and one day post infection; assay type: functional, organism-based; set-up: dose 40 mg/kg; method in brief: as §1
Plasmodium cynomolgi [23] = assay: Antimalarial activity against Plasmodium cynomolgi infected in rhesus monkey assessed as time delayed in relapse of patency at 10 mg/kg/day, po administered for 7 days; assay type: functional
Method in brief: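 Rhesus monkeys that developed P. cynomolgi parasitemia in the prophylaxis test were used once parasitemia reached 5000 parasites/mm³. Oral chloroquine 10 (mg/kg)/day was given for 7 days, with test agent given alongside. Relapse was monitored. Monkeys with no relapse after 100 days were counted as radically cured. Relapsing controls were retreated with chloroquine and followed for a second relapse.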

Plasmodium cynomolgi [24] = assay: Antimalarial activity against Plasmodium cynomolgi infected in rhesus monkey assessed as delay in patency time at 1.78 mg/kg, po administered one day before infection, on day of infection followed by 1 day post infection; assay type: functional; method in brief: as §2

SMILES | Activity (Plasmodium berghei [1]) | IC50 (Plasmodium falciparum [2]) [µg/mL] | IC50 (Plasmodium falciparum [3]) [µg/mL] | half-life [4] [min] | IC50 (Plasmodium falciparum [6]) [µg/mL] | half-life [7] [min] | half-life [8] [min] | half-life [10] [min] | Time (Plasmodium berghei [11]) [days] | also measured
CC(C)N1CC(=O)N=C1N/C(=N\C(=O)OC(C)(C)C)Nc1ccc(Cl)c(Cl)c1 | Active | 0.74 (≈ 1.73 µM) | 1.6 (≈ 3.74 µM) | 12.8 | > 5 | 15.8 |  |  |  | Time (Plasmodium cynomolgi [5]): 2 days
CC(C)(C)N/C(=N/C1=NC(=O)CN1c1ccc(Cl)c(Cl)c1)Nc1ccc(Cl)c(Cl)c1 | inactive | 2.58 (≈ 5.3 µM) | 2.45 (≈ 5.03 µM) |  |  | > 60 | > 60 |  |  | 
CC(C)N/C(=N\C(=O)C(C)(C)C)NC1=NC(=O)CN1c1ccc(Cl)c(Cl)c1 |  | 4.87 (≈ 11.8 µM) | 4.65 (≈ 11.3 µM) |  |  |  | 40.5 | 13.5 | 2 | Time (Plasmodium berghei [9]): 2 days
CC(C)/N=C(\NC1=NC(=O)CN1c1ccc(Cl)c(Cl)c1)Nc1ccc(Cl)c(Cl)c1 | inactive | 2.86 (≈ 6.04 µM) | 1.66 (≈ 3.51 µM) | 39.2 | 2.83 (≈ 5.98 µM) | 27.2 |  |  |  | Time (Plasmodium berghei [9]): 1 days; Activity (Plasmodium berghei [12]): inactive
CC(C)N1CC(=O)N=C1N/C(=N/c1ccc(Cl)c(Cl)c1)N1CCCCC1 | inactive | 1.98 (≈ 5 µM) | > 5 | 28 |  | 18 |  |  |  | 
CC(C)(C)OC(=O)/N=C(\NC1=NC(=O)CN1C(C)(C)C)Nc1ccc(Cl)c(Cl)c1 | Active | > 5 | 2.9 (≈ 6.56 µM) | < 10 | > 5 | < 10 |  |  |  | 
CC(C)N1CC(=O)N=C1N/C(=N\C12CC3CC(CC(C3)C1)C2)Nc1ccc(Cl)c(Cl)c1 | inactive | 2.51 (≈ 5.43 µM) | 1.55 (≈ 3.35 µM) | 20.9 | 2.6 (≈ 5.62 µM) | 22.3 |  |  |  | 
CN1CC(=O)N=C1N/C(=N\C(=O)OC(C)(C)C)Nc1ccc(Cl)c(Cl)c1 |  | 1.72 (≈ 4.3 µM) | 1.26 (≈ 3.15 µM) | < 10 | 2.54 (≈ 6.35 µM) | < 10 |  |  | 1 | Time (Plasmodium berghei [13]): 2 days
CC(C)N1C(=O)C(=O)NC1=NC(=NC(=O)OC(C)(C)C)Nc1ccc(Cl)c(Cl)c1 |  |  |  |  |  |  |  |  |  | half-life [14]: 534 min; Ratio (Rhesus monkey [15]): 10; Drug uptake (Rhesus monkey [16]): 96%; half-life [17]: 2.94 days; Drug uptake (Rhesus monkey [18]): 4%; Drug uptake (Rhesus monkey [19]): 4%; Drug uptake (Rhesus monkey [20]): 86%
CC(C)N/C(=N/C(=O)OC(C)(C)C)NC1=NC(=O)CN1c1cccc(Cl)c1Cl |  | 0.63 (≈ 1.47 µM) | 0.56 (≈ 1.31 µM) |  | 0.9 (≈ 2.1 µM) |  | > 60 | > 60 |  | 
CC(C)/N=C(\NC1=NC(=O)CN1C(C)C)Nc1ccc(Cl)c(Cl)c1 |  | 0.37 (≈ 0.999 µM) | 1.65 (≈ 4.46 µM) |  | > 5 |  | 53 | 17 | 1 | Activity (Plasmodium berghei [12]): Active; Time (Plasmodium cynomolgi [5]): 4 days
COc1cc(C)c2c(Oc3cccc(C(F)(F)F)c3)c(OC)cc(NC(C)CCCN)c2n1 (centres undefined) [TAFENOQUINE] |  |  |  |  |  |  |  |  |  | Time (Plasmodium cynomolgi [21]): 2 days
CC(C)/N=C(\NC1=NC(=O)CN1C)Nc1ccc(Cl)c(Cl)c1 |  | > 5 | > 5 |  | > 5 |  | > 60 | 49.8 | 2 | 
CC(C)N1CC(=O)N=C1N/C(=N\C(=O)C(C)(C)C)Nc1ccc(Cl)c(Cl)c1 |  | 4.9 (≈ 11.9 µM) | 3.19 (≈ 7.74 µM) | > 60 | > 1.28 | > 60 |  |  | 3 | Time (Plasmodium cynomolgi [5]): 0 days; Activity (Plasmodium berghei [22]): inactive
CCOC(=O)/N=C(\NC1=NC(=O)CN1C(C)C)Nc1ccc(Cl)c(Cl)c1 | inactive | 2.8 (≈ 7 µM) | 2.86 (≈ 7.15 µM) |  |  |  | 34.3 | > 60 | 2 | Time (Plasmodium berghei [9]): 2 days
CC/N=C(\NC1=NC(=O)CN1c1ccc(Cl)c(Cl)c1)Nc1ccc(Cl)c(Cl)c1 | inactive | > 5 | 2.6 (≈ 5.66 µM) |  | > 5 | > 60 | > 60 |  |  | 
CC(C)NC(=N)NC1=NC(=O)CN1c1cccc(Cl)c1Cl |  | 0.7 (≈ 2.13 µM) | 1.1 (≈ 3.35 µM) |  | 2.19 (≈ 6.67 µM) |  | 53.7 | 13.5 |  | 
CC(C)N1CC(=O)N=C1N/C(=N/c1ccc(Cl)c(Cl)c1)N1CCCC1 |  | 2.2 (≈ 5.75 µM) | > 5 | > 60 | > 5 | > 60 |  |  | 2 | 
CC/N=C(\NC1=NC(=O)CN1C(C)C)Nc1ccc(Cl)c(Cl)c1 |  | 2.27 (≈ 6.37 µM) | 3.38 (≈ 9.49 µM) |  | 3.01 (≈ 8.45 µM) |  |  |  |  | 
CC(C)N1CC(=O)N=C1NC(=N)Nc1ccc(Cl)c(Cl)c1 | inactive | 2.57 (≈ 7.83 µM) | 3.42 (≈ 10.4 µM) | > 60 | 3.31 (≈ 10.1 µM) | 40 |  |  |  | Time (Plasmodium berghei [13]): 6 days
CC(C)N1CC(=O)N=C1N/C(=N\C(C)(C)C)Nc1ccc(Cl)c(Cl)c1 | inactive | 1.49 (≈ 3.88 µM) | 3 (≈ 7.81 µM) | 39.7 | 5.2 (≈ 13.5 µM) | 1.72 |  |  |  | 
CCN(CC)CCCC(C)Nc1ccnc2cc(Cl)ccc12 (centres undefined) [CHLOROQUINE] |  |  |  |  |  |  |  |  |  | Time (Plasmodium cynomolgi [23]): 11 days
CC(C)n1cc(OC(=O)C(C)(C)C)nc1N/C(=N\C(=O)C(C)(C)C)Nc1ccc(Cl)c(Cl)c1 | inactive | > 12 | > 12 | > 60 | > 12 | > 60 |  |  |  | 
CCC(CC)C(=O)/N=C(\NC1=NC(=O)CN1C(C)C)Nc1ccc(Cl)c(Cl)c1 | inactive | 0.09 (≈ 0.211 µM) | 0.06 (≈ 0.141 µM) |  | 0.16 (≈ 0.375 µM) |  | 14 | 5 | 2 | Time (Plasmodium berghei [9]): 3 days
COc1cc(NC(C)CCCN)c2ncccc2c1 (centres undefined) [PRIMAQUINE] |  |  |  |  |  |  |  |  |  | Time (Plasmodium cynomolgi [24]): 5 days
CCC(CC)C(=O)/N=C(\NC1=NC(=O)CN1c1cccc(Cl)c1Cl)NC(C)C |  | 1.55 (≈ 3.64 µM) | 0.78 (≈ 1.83 µM) |  |  |  | 59.2 | > 60 |  | Time (Plasmodium berghei [9]): 2 days
CCOC(=O)/N=C(/NC1=NC(=O)CN1c1ccc(Cl)c(Cl)c1)NC(C)C |  | 0.25 (≈ 0.625 µM) | 0.15 (≈ 0.375 µM) |  |  |  | > 60 | > 60 |  | Activity (Plasmodium berghei [12]): inactive
CN1CC(=O)N=C1NC(=N)Nc1ccc(Cl)c(Cl)c1 | inactive | 2.57 (≈ 8.56 µM) | 3.42 (≈ 11.4 µM) | > 60 | 3.31 (≈ 11 µM) | > 60 |  |  |  | 
CC(C)(C)N1CC(=O)N=C1NC(=N)Nc1ccc(Cl)c(Cl)c1 |  | 1.01 (≈ 2.95 µM) | 2.75 (≈ 8.04 µM) | > 60 | > 5 | > 60 |  |  | 2 | Activity (Plasmodium berghei [12]): Active
